From PubChem BioAssay
SENP6 inh – inhibitors of human SENP6 protease; inhibition, % at 10 µM; hit rate 1.8% among 330,000; Q9GZR1; Recombinant SENP6 catalytic domain, aminoluciferin luminescence;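 active = inhibition above about 50% at the single tested dose, limit read from the data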;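 note: plate controls were DMSO wells with enzyme for no effect and DMSO wells lacking enzyme for full effect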
Apaf-1 inh – inhibitors of human Apaf-1 apoptosome | O14727 | reconstituted apoptosome caspase-3 activity, DEVD-Rh110 fluorescence | inhibition, % at 20 µM | hit rate 0.71% among 330,000; active = inhibition of at least 40% at 20 µM;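 note: plate controls were DMSO wells for no effect and DEVD-CHO caspase inhibitor wells for full effect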
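Material: reconstituted apoptosome with Apaf-1, cytochrome c, caspase-9, procaspase-3, dATP; medium: pH 7.5 Hepes buffer with CHAPS, BSA, DTT; also added: cytochrome c and DEVD-Rh110 substrate; timing: 30 min plus 50 min, RT; signal: Rh110 fluorescence intensity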
SENP7 block – SENP7 protease inhibition; recombinant SENP7, Z-RLRGG-aminoluciferin luminescence, 40 min; inhibition, % at 5 µM; hit rate 1.5% among 330,000; AID 434973;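 active = inhibition above about 50% at the single test dose, limit read from the data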;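 note: plate controls were DMSO with enzyme for no effect and no enzyme buffer wells for full effect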
Target sequence (Q9BQF6 706-1050 limits assumed): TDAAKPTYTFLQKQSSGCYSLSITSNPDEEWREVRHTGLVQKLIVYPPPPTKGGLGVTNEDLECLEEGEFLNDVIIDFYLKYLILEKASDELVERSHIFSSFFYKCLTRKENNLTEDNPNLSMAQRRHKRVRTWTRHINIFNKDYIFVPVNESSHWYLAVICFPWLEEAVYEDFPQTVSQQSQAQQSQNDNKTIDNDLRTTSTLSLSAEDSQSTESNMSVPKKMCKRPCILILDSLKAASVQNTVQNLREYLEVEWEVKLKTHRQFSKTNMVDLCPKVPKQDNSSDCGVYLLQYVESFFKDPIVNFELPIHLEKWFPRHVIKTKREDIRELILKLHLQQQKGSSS
UBC13 polyUb – blocks human UBC13 polyubiquitin chain formation; inhibition, % at 20 µM; P61088; AID 485273; TR-FRET; hit rate 0.47% among 330,000; in the data active = inhibition above about 45%, passing the limit was not always enough
SENP8 block-1 – SENP8 protease inhibition. hit rate 1.2% among 330,000. inhibition, % at 10 µM. purified SENP8, Z-RLRGG-aminoluciferin cleavage, luminescence. Q96LD8; in the data active = inhibition above about 50%
SENP8 block-2 – inhibitors of human SENP8 protease | Q96LD8 | hit rate 0.64% among 360,000 | AID 602440 | recombinant SENP8, Nedd8 substrate fluorescence | inhibition, % at 20 µM; in the data active = inhibition mostly above about 40%, no sharp cut-off; inactive = mostly below about 27%
Casp3 UBC13 ctr – caspase-3 inhibition (UBC13 counter-screen); shares compounds with UBC13 polyUb; Recombinant caspase-3, Caspase-Glo 3/7 luminescence, 60 min; inhibition, % at 20 µM; hit rate 4% among 1,400;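 active = mean inhibition across replicates above about 26%, limit read from the data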;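 note: plate controls were DMSO with caspase-3 for no effect and DMSO wells lacking enzyme for full effect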
Target sequence (P42574 whole entry, looked up): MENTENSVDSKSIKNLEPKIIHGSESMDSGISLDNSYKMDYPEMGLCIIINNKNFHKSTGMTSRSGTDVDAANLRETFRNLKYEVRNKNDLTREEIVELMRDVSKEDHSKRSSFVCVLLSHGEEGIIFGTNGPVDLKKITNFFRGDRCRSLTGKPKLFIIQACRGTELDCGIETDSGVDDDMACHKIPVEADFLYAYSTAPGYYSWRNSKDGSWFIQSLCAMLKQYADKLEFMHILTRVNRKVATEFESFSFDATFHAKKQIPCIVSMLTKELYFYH
UBC13 confirm – confirmation of human UBC13 polyubiquitin inhibitors; shares compounds with UBC13 polyUb; UBC13 polyubiquitination, TR-FRET, biochemical; inhibition, % at 10 µM; hit rate 68% among 1,400; in the data active = inhibition above about 45%
Apaf-1 inh conf2 – Apaf-1 inhibition, single-dose confirmed; reconstituted apoptosome, caspase-3 DEVD-Rh110 fluorescence; shares compounds with Apaf-1 inh; hit rate 25% among 1,800; inhibition, % at 20 µM;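 active = mean inhibition of at least 40% at 20 µM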;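 note: plate controls were DMSO wells for no effect and DEVD-CHO caspase inhibitor control wells for full effect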
Rh110 quench – counter-screen for Apaf-1 inhibitors: fluorescence interference; 1,800 tested, under 10 active; shares compounds with Apaf-1 inh; AID 504615; Rh110 fluorescence interference, quenched caspase reaction; activation (fluorescence interference), % at 20 µM;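 active = signal rise of 40% or more at 20 µM, treated as a fluorescence artifact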
Fluor interf inh – shows fluorescence interference in the Apaf-1 inhibitor assay format. shares compounds with Apaf-1 inh. fluorescence interference counterscreen, Apaf-1 assay format. IC50, µM. 460 tested, under 10 active; call rule not given here
The depositor's hits bear a star. Compounds with a hit are over-represented: about 3.1% of the library has one in this group of screens.

`COc1ccc(C=NNc2nc3ccccc3s2)cc1` gave SENP8 block-2 -236.9.
Screening CCOC(=O)C1=C[C@@H](C2CCCC2)N(S(=O)(=O)c2ccc([N+](=O)[O-])cc2)[C@H]1c1ccccc1 returned SENP8 block-2 24.5.
Screening Cc1ccc(Nc2ncccc2C(=O)O)cc1C returned SENP6 inh 46.4, Apaf-1 inh 0.8, SENP7 block 2.2, UBC13 polyUb 1.6, SENP8 block-1 34.4 and SENP8 block-2 1.8.
CCOC(=O)c1c(-c2ccc(-c3ccccc3)cc2)csc1NC(=O)CNCCN(C)C was read as SENP6 inh -20.2, Apaf-1 inh 42.2*, SENP7 block 0.4, UBC13 polyUb 78.6*, SENP8 block-1 -5.2, SENP8 block-2 0.9, Casp3 UBC13 ctr -4.5, UBC13 confirm 84.7*, Apaf-1 inh conf2 47.4*, Rh110 quench 5.3 and Fluor interf inh >100.
C#CCOCCOCCOCCNc1nc(N2CCN(C(=O)CCCCCCCCCCNC(=O)[C@@H](CCSC)n3cc(CCO)nn3)CC2)nc(N2CCN(C(=O)CCCCCCCCCCNC(=O)[C@H]([C@@H](C)CC)n3cc(CCCCN=C(N)N)nn3)CC2)n1 was read as SENP6 inh -61.8, Apaf-1 inh 64.2*, SENP7 block 13.6, UBC13 polyUb 125.0*, SENP8 block-1 20.8, SENP8 block-2 20.1, Casp3 UBC13 ctr -3.1 and UBC13 confirm 124.1*.
Screening O=C(c1ccc(OCCN2CCCCC2)cc1)c1c(-c2ccc(O)cc2)sc2cc(O)ccc12 returned SENP6 inh -18.0, Apaf-1 inh 46.9*, SENP7 block 5.1, UBC13 polyUb 91.5*, SENP8 block-1 -6.2, SENP8 block-2 -1.9, Casp3 UBC13 ctr 3.9, UBC13 confirm 101.6*, Apaf-1 inh conf2 7.9 and Rh110 quench -4.7.
Screening COc1ccccc1-c1sc2cc3c(cc2c1-c1ccc(OCCN2CCCCC2)cc1)OCO3 returned SENP6 inh -8.8, Apaf-1 inh 59.4*, SENP7 block 0.5, UBC13 polyUb 77.3*, SENP8 block-1 -1.7, SENP8 block-2 inactive, Casp3 UBC13 ctr 0.3, UBC13 confirm 69.4*, Apaf-1 inh conf2 8.5 and Rh110 quench 1.3.
For CC[C@@H](C)[C@@H]1CN([C@@H](C)CN2CCC[C@H]2CN2C(N)=NC[C@@H]2Cc2ccccc2)C(=N)N1CCc1ccc(Cl)c(Cl)c1 the results were SENP6 inh -4.9, Apaf-1 inh 70.7*, SENP7 block -2.5, UBC13 polyUb 76.5*, SENP8 block-1 9.2, SENP8 block-2 20.5, Casp3 UBC13 ctr 1.6, UBC13 confirm 69.8*, Apaf-1 inh conf2 5.8 and Rh110 quench 6.2.
`CCOC(=O)C1CCN(c2ncnc3c2oc2ccccc23)CC1` gave SENP6 inh -14.6, Apaf-1 inh 3.0, SENP7 block 0.2, UBC13 polyUb 1.8, SENP8 block-1 -1.2 and SENP8 block-2 -33.6.
`CCCCCc1ccc(OCCCC[n+]2ccccc2)c(CCCCC)c1` gave SENP6 inh -11.9, Apaf-1 inh 58.8*, SENP7 block 4.7, UBC13 polyUb 59.1*, SENP8 block-1 -3.9, SENP8 block-2 16.9, Casp3 UBC13 ctr -4.4, UBC13 confirm 84.4*, Apaf-1 inh conf2 39.3 and Rh110 quench 11.6.
For COC(=O)c1cccc(N2CCCC2=O)c1 the results were SENP6 inh -14.2, Apaf-1 inh -3.0, SENP7 block 0.3, UBC13 polyUb -2.4, SENP8 block-1 -5.2 and SENP8 block-2 4.1.
For C#CCOCCOCCOCCNc1nc(N2CCOCC2)nc(N2CCN(C(=O)[C@H]([C@@H](C)CC)n3cc(CCCN=C(N)N)nn3)CC2)n1 the results were SENP6 inh -5.1, Apaf-1 inh 2.9, SENP7 block -20.8, UBC13 polyUb 14.8, SENP8 block-1 -10.4 and SENP8 block-2 16.4.
CCOC(=O)C1=CCC(C(C)(C)C)N(S(=O)(=O)c2ccc(C)cc2)C1 (stereo not drawn) was read as SENP8 block-2 10.5.
`c1ccc(-c2noc(-c3cccc4ccccc34)n2)cc1` gave SENP6 inh 30.7, Apaf-1 inh 6.8, SENP7 block 49.2, UBC13 polyUb 22.5, SENP8 block-1 11.5 and SENP8 block-2 -396.5.
`COC(=O)C1=C(C)N(Cc2ccccc2)C(=NCCc2c[nH]c3ccccc23)N[C@H]1c1cccc(C(F)(F)F)c1` gave SENP6 inh -18.1, Apaf-1 inh 78.0*, SENP7 block -3.7, UBC13 polyUb 74.0*, SENP8 block-1 -21.1, SENP8 block-2 -45.3, Casp3 UBC13 ctr 0.7, UBC13 confirm 86.3*, Apaf-1 inh conf2 42.7*, Rh110 quench 0.5 and Fluor interf inh >100.
COc1ccc(C2=Nn3c(nnc3-c3ccccc3F)SC2)cc1OC1CCCC1 was read as SENP6 inh -4.9, Apaf-1 inh 47.3*, SENP7 block 7.0, UBC13 polyUb 55.4*, SENP8 block-1 -6.4, SENP8 block-2 12.7, Casp3 UBC13 ctr 6.8, UBC13 confirm 40.4, Apaf-1 inh conf2 23.4 and Rh110 quench 8.8.
`CCOC(=O)c1ccc(NC(=O)c2nc[nH]c2C(=O)NC2CCN(C(=O)OC(C)(C)C)CC2)cc1` gave SENP6 inh -3.6, Apaf-1 inh 11.9, SENP7 block -3.7, UBC13 polyUb 92.2*, SENP8 block-1 -1.8, SENP8 block-2 9.7, Casp3 UBC13 ctr -1.2 and UBC13 confirm 91.9*.
CC(=O)Nc1cc(-c2cccc(F)c2)cn2c(-c3ccc(F)cc3)cnc12 was read as SENP8 block-2 -315.9.
For O=C(c1ccc(=O)[nH]c1)N(c1ccccc1)C(CCc1ccccc1)c1nc2ccccc2[nH]1 (stereo not drawn) the results were SENP8 block-2 -12.4.
`Cc1cc(/N=C/N(C)C)on1` gave SENP6 inh -1.6, Apaf-1 inh -20.2, SENP7 block 6.8, UBC13 polyUb 9.3, SENP8 block-1 5.5 and SENP8 block-2 11.6.
COc1ccc(CCNC(=O)CSc2nc3ccsc3c(=O)n2Cc2ccccn2)cc1OC was read as SENP8 block-2 11.8.
Screening COC(=O)C1=C(C)N(CC2CC2)C(=NCc2cccc(C(F)(F)F)c2)N[C@H]1c1ccccc1 returned SENP6 inh -2.7, Apaf-1 inh 57.1*, SENP7 block -0.1, UBC13 polyUb 66.5*, SENP8 block-1 2.4, SENP8 block-2 -129.9, Casp3 UBC13 ctr 3.3, UBC13 confirm 74.9*, Apaf-1 inh conf2 13.6 and Rh110 quench 12.1.
CCC(=O)N1N=C(c2ccc(Cl)cc2)CC1c1ccco1 (stereo not drawn) was read as SENP6 inh -3.8, Apaf-1 inh 10.2, SENP7 block 1.0, UBC13 polyUb 6.2, SENP8 block-1 -3.9 and SENP8 block-2 6.4.
